Experimental data published in ChEMBL document CHEMBL1687902, “Discovery of potent inhibitors of soluble epoxide hydrolase by combinatorial library design and structure-based virtual screening” (J Med Chem, 2011).

Assays:
[1] = Inhibition of chimeric mouse-human sEH assessed as 6,8-difluoro-4-methylumbelliferyl trans-2,3-epoxy-3-phenylpropylcarbonate hydrolysis preincubated for 10 mins before addition of substrate by fluorometric assay
[2] = Metabolic stability in human liver microsomes assessed as compound remaining after 30 mins; assay type: ADME, Microsome; conditions: read-out: Stability
In short: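 Pooled human liver microsomes, compound at 1 μM in 100 mM phosphate buffer pH 7.4. NADP+ regenerating system (1 mM NADP+, 5 mM isocitric acid, 1 U/mL isocitric dehydrogenase) with 1 mM MgCl2. Read-out is percent parent remaining after 30 min incubation.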

[3] = test system: soluble epoxide hydrolase (Chlorocebus aethiops); assay: Inhibition of native sEH in african green monkey COS7 cells assessed as 11,12-epoxyeicosatrienoic acid hydrolysis preincubated for 1 hr before substrate addition measured after 2 hrs by LC/MS/MS; conditions: cos-7

SMILES | IC50 [1] [nM] | remaining at 0.5 h [2] [%] | IC50 [3] [nM]
Cc1cc(C)c2oc(NC(=O)CC3CCN(C(=O)OC(C)(C)C)CC3)nc2c1 | 73 | 22 | 4.38
CC(=O)c1ccc(N2CCC(CC(=O)Nc3nc4cc(C)cc(C)c4o3)CC2)cc1 | 46.5 | 22 | 1.42
CC(=O)c1ccc(N2CCC(CC(=O)Nc3nc4c(C)cccc4o3)CC2)cc1 | 109 |  | 
CC(=O)c1ccc(N2CCC(CC(=O)Nc3nc4cc(C)ccc4o3)CC2)cc1 | 3.61 | 53 | 5.76
CC(=O)c1ccc(N2CCC(CC(=O)Nc3nc4ccc(C)cc4o3)CC2)cc1 | 184 |  | 
CC(C)(C)OC(=O)N1CCC(CC(=O)Nc2nc3ccccc3o2)CC1 | 94.3 | 83 | 10.3
CC(C)(C)OC(=O)N1CCC(CC(=O)Nc2nc3cc(Cl)ccc3o2)CC1 | 6.92 | 43 | 1.54
Cc1ccc2nc(NC(=O)CC3CCN(C(=O)OC(C)(C)C)CC3)oc2c1 | 202 |  | 
Cc1ccc2oc(NC(=O)CC3CCN(C(=O)OC(C)(C)C)CC3)nc2c1 | 11.4 | 6 | 0.486
CC(=O)c1ccc(N2CCC(CC(=O)Nc3nc4cc(Cl)ccc4o3)CC2)cc1 | 3.58 | 45 | 4.68
Cc1cccc2oc(NC(=O)CC3CCN(C(=O)OC(C)(C)C)CC3)nc12 | 272 |  | 
CC(=O)c1ccc(N2CCC(CC(=O)Nc3nc4ccccc4o3)CC2)cc1 | 19.4 | 62 | 22
